Source: ChEMBL document CHEMBL4354866, “TREK Channel Family Activator with a Well-Defined Structure-Activation Relationship for Pain and Neurogenic Inflammation” (J Med Chem, 2020)
Activity calls are given as the source filed them.

Key:
[1] = target: T1, Potassium channel subfamily K member 2 (Homo sapiens) (UniProt O95069); experiment: Activation of recombinant human TREK1 expressed in HEK293T cells assessed as change in single channel conductance by outside-out patch electrophysiological analysis; type: cell-based
T1 sequence (whole entry): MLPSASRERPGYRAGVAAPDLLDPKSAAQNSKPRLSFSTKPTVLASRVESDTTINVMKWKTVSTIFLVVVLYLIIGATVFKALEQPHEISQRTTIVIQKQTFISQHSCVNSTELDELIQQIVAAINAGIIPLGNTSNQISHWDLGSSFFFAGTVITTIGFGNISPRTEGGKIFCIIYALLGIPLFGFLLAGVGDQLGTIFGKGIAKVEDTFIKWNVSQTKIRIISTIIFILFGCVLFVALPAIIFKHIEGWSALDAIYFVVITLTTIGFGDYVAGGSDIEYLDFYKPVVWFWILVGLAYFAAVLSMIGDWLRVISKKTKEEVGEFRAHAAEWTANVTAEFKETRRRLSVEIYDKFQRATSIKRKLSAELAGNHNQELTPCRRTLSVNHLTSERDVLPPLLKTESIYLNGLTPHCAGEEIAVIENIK
Method in brief: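 Outside-out patches from HEK-293T cells transfected with human TREK-1 (pEGFP-N1). Pipettes 7–15 MΩ. Open probability measured at -60 and +60 mV. Conductance taken as first open-state current amplitude divided by voltage at ±60 mV.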

[2] = target: T1, Potassium channel subfamily K member 2 (Homo sapiens); experiment: Activation of recombinant human TREK1 expressed in HEK293T cells assessed as change in probability of open channel by inside-out patch electrophysiological analysis; type: cell-based
Method in brief: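 Inside-out patches from HEK-293T cells expressing human TREK-1 (pEGFP-N1), 10 μM compound. Conductance taken as first open-state amplitude over voltage at -60 or +60 mV.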

[3] = target: Potassium channel subfamily K member 9 (Homo sapiens) (UniProt Q9NPC2); experiment: Activation of recombinant human TASK3 expressed in HEK293T cells assessed as increase in K+ current amplitude at 10 uM by whole cell voltage clamp electrophysiological analysis; type: cell-based
Chain of Potassium channel subfamily K member 9 (Homo sapiens) (Q9NPC2 whole entry): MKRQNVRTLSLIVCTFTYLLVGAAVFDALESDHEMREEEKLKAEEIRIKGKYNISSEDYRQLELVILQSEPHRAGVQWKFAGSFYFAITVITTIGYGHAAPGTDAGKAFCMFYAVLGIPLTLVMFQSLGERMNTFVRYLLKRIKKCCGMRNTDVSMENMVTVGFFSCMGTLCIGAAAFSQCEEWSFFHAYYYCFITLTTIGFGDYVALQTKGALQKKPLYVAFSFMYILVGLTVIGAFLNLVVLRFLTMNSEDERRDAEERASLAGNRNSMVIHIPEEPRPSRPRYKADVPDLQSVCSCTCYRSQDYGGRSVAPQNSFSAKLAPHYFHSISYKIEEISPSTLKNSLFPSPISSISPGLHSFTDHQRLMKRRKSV
Method in brief: (§1)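 HEK-293T cells transiently transfected with the human K2P channel. Whole-cell clamp at -60 mV, 500-ms ramp -120 to +60 mV. Pipette 140 KCl (pH 7.4), external 145 NaCl/4 KCl (pH 7.3). Compound 10 μM, diluted from 10 mM DMSO stock into external solution.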

[4] = target: T2, TREK-2 two-pore-domain K+ channel (Mus musculus, UniProt Q3LS20); experiment: Activation of recombinant mouse TREK2 expressed in HEK293T cells assessed as increase in K+ current amplitude by whole cell voltage clamp electrophysiological analysis; type: cell-based
T2 sequence (Q3LS20 whole entry): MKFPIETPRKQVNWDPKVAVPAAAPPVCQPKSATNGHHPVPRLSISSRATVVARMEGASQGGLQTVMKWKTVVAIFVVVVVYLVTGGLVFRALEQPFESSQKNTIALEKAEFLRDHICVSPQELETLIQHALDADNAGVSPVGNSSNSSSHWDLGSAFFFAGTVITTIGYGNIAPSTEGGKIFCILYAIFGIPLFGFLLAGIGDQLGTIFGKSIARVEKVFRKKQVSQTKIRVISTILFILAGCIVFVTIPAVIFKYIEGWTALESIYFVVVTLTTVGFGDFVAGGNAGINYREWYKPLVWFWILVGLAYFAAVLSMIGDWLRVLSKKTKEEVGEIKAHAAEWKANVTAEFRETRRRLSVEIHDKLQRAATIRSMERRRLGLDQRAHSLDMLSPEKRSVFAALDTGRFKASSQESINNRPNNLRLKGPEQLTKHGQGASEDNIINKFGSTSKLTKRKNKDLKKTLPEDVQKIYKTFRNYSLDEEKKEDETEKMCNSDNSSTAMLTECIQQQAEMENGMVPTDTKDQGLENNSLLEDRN
Method in brief: (§2)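 Transiently transfected HEK-293T cells, whole-cell voltage clamp. Held at -60 mV, 500-ms ramp -120 to +60 mV. Pipette (mM) 140 KCl, 5 EGTA, 10 HEPES, pH 7.4; external 145 NaCl, 4 KCl, pH 7.3. Compound diluted from 10 mM DMSO stock and applied extracellularly. Current increase over control fitted to concentration–response curves for EC50.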

Mus musculus = experiment: Analgesic activity in mouse assessed as increase in tail flick latency time at 5 mg/kg, ip at 5 to 52 degC by tail immersion test; type: functional, organism-based
Method in brief: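 Male BALB/c or C57BL/6 mice, 6–8 weeks, acclimated in a holder 15 min/day for 3 days. Distal 3 cm of tail immersed at 5, 20, 40, 46 or 52 °C; flick latency recorded, cut-off 15 s. Compound i.p. in 5% DMSO/5% Tween 80/90% saline (1.25–10 mg/kg at 52 °C; 5 mg/kg across temperatures).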

[5] = target: Potassium channel subfamily K member 2 (Homo sapiens, UniProt O95069, F149A); experiment: Activation of recombinant human TREK1 F149A mutant expressed in HEK293T cells assessed as increase in K+ current amplitude by whole cell voltage clamp electrophysiological analysis; type: cell-based; method in brief: as §2
Chain of Potassium channel subfamily K member 2 (O95069 whole entry F149A): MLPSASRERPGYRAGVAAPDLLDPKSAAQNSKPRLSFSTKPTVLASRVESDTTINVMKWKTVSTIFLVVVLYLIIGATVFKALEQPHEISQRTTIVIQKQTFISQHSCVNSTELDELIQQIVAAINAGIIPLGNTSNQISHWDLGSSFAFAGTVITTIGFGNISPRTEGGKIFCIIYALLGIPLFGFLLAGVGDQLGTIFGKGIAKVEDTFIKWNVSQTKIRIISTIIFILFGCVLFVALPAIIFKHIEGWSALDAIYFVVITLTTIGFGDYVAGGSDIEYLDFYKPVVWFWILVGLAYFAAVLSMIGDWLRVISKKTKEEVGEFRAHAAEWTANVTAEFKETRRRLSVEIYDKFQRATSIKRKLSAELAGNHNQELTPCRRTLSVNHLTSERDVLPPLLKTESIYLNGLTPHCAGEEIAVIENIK

[6] = target: T3, Potassium channel subfamily K member 13 (Homo sapiens) (UniProt Q9HB14); experiment: Activation of recombinant human THIK1 expressed in HEK293T cells assessed as increase in K+ current amplitude at 10 uM by whole cell voltage clamp electrophysiological analysis; type: cell-based; method in brief: as §1
T3 sequence (whole entry): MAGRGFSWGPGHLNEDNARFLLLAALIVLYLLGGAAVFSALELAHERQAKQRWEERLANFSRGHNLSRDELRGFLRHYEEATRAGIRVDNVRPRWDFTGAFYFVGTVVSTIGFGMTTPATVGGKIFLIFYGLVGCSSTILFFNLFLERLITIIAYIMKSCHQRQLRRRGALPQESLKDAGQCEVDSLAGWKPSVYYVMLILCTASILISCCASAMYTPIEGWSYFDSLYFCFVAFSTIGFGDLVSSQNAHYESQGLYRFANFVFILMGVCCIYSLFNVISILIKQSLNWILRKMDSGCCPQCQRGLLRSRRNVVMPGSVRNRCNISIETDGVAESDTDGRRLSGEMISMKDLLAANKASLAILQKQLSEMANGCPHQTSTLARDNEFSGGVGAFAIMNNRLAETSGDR

- Activity [1]: inactive
- Activity [2]: inactive
- Activity [3]: Active
- EC50 [4]: 11.3 µM
- EC50 [5]: 22.4 µM
- Activity [6]: Active
Compound: Cc1ccc2nc(-c3ccc(NC(=O)[C@@H]4CC[C@H](C(=O)O)C4)cc3)sc2c1
- Activity (Mus musculus): Active
